pEC50: −log10 of the molar value.
Legend:
Cytochrome P450 2C19 [1] = target: T1, Cytochrome P450 2C19 (Homo sapiens, UniProt P33261); experiment: Inhibition of human CYP2C19; format: ADME
Cytochrome P450 3A4 [2] = target: T2, Cytochrome P450 3A4 (Homo sapiens, UniProt P08684); experiment: Inhibition of human CYP3A4; format: ADME
[3] = target: T3, Nitric oxide synthase, inducible (Mus musculus, UniProt P29477); experiment: Inhibition of mouse iNOS expressed in HEK293 cells assessed as inhibition of nitric oxide production after 18 hrs using 2,3-diaminonaphthalene by fluorescence assay; format: cell-based
T3 sequence (P29477 whole entry): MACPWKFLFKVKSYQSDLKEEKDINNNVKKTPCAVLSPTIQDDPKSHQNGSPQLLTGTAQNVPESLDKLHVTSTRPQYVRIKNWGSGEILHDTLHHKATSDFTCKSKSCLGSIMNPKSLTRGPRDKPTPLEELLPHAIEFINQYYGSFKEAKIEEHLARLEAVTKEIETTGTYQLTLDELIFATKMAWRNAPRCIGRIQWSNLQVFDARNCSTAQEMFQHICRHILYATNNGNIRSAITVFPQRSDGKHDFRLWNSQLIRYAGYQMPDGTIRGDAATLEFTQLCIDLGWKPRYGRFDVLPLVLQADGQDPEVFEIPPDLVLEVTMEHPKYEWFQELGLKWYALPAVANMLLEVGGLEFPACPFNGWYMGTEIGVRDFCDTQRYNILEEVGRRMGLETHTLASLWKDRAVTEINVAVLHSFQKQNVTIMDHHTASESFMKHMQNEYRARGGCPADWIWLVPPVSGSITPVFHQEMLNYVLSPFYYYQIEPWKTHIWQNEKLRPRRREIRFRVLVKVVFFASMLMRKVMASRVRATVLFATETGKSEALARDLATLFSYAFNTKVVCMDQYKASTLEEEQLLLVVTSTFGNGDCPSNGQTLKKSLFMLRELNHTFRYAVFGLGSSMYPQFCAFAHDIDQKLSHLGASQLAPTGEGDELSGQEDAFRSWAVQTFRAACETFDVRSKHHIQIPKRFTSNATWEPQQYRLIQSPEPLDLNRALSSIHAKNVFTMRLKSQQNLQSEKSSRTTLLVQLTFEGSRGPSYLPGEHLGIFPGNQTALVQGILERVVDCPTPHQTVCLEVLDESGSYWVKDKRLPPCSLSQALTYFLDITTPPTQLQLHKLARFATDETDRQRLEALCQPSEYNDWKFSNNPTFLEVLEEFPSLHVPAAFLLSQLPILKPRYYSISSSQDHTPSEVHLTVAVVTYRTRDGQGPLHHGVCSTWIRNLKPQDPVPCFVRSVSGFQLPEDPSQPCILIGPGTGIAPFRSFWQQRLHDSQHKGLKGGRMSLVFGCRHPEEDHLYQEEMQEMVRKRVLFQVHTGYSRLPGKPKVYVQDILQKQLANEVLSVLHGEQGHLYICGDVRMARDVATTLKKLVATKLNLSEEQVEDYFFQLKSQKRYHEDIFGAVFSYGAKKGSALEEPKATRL
Method in brief: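 HEK293 cells grown to ~70% confluence in DMEM/10% FBS with pen/strep, transiently transfected with 10 μg human or murine iNOS plasmid plus Fugene 6 for 4 h at 37 °C, 10% CO2. Cells replated at 5e5 cells/mL and dosed with compound at once; 1400W (100 μM final) as positive control. After 18 h, DAN (10 μg/mL final) in HCl (0.1 N final) added for 20 min at room temperature. Fluorescence read after NaOH (0.12 N final).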

[4] = Oral bioavailability in mouse at 10 mg/kg; format: ADME, organism-based; details: in vivo
[5] = Half life in mouse at 10 mg/kg, po; format: ADME, organism-based; set-up: dose 10 mg/kg, route oral; details: in vivo
[6] = Half life in mouse at 3 mg/kg, iv and 10 mg/kg, po; details: in vivo
[7] = AUC in mouse at 3 mg/kg, iv and 10 mg/kg, po; format: ADME, organism-based; details: plasma
Brain = experiment: Drug uptake in rat brain by microdialysis relative to compound plasma level; format: ADME, tissue-based; details: in vivo
Mus musculus [8] = experiment: Antinociceptive activity against formalin-induced pain in mouse assessed as attenuation of nocifensive phase 2 behaviors during phase 2 (25 to 45 mins post formalin injection) administered via oral gavage 30 mins before to formalin challenge; format: functional
Method in brief: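 Mice were given compound by oral gavage in PEG/Tween 80/PVP + CMC vehicle 30 min before 20 μL of 5% formalin was injected into the left hind paw. Paw flinching, licking and biting were timed in 5 min bins by a single observer. Read-out was time in nociceptive behaviour at 25-45 min. Mean ± SE, n = 5-6, one-way ANOVA with post hoc tests.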

[9] = target: T4, Voltage-gated inwardly rectifying potassium channel KCNH2 (Homo sapiens, UniProt Q12809); experiment: Inhibition of human ERG at >30 uM by patch clamp assay
T4 sequence (Q12809 whole entry): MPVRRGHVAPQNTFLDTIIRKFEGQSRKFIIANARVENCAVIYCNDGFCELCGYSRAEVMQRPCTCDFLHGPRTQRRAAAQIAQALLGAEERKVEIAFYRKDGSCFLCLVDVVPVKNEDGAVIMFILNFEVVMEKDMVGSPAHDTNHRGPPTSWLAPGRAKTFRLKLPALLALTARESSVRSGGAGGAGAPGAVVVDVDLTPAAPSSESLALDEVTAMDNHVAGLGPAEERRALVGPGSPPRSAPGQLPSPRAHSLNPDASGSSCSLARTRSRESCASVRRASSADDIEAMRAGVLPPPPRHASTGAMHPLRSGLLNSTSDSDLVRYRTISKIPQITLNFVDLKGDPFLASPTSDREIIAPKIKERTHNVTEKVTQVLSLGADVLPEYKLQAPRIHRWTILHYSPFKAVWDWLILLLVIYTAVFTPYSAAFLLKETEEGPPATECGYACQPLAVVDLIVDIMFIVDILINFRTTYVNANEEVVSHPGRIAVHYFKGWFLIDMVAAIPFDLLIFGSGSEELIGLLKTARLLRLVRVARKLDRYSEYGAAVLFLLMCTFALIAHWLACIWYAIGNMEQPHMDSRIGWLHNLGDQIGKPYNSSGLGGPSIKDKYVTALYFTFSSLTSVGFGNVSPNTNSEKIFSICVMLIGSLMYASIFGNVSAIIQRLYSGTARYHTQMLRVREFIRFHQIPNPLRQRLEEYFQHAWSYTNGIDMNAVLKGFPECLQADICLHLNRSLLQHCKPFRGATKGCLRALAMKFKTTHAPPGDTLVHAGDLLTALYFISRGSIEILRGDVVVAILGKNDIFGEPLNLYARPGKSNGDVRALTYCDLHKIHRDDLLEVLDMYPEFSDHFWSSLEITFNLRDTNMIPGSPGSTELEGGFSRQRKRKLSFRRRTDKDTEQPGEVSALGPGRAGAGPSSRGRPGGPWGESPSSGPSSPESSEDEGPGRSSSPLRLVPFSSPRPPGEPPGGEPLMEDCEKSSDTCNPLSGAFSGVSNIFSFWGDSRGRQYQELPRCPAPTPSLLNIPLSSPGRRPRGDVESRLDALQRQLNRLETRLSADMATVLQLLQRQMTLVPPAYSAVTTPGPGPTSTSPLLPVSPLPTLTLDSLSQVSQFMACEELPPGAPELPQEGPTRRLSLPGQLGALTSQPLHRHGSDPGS

[10] = target: T4, Voltage-gated inwardly rectifying potassium channel KCNH2; experiment: Inhibition of human ERG by patch clamp assay
Cytochrome P450 3A4 [11] = target: T2, Cytochrome P450 3A4; experiment: Inhibition of human CYP3A4 at >100 uM; format: ADME
Cytochrome P450 2C9 = Cytochrome P450 2C9 (Homo sapiens, UniProt P11712); experiment: Inhibition of human CYP2C9 at >60 uM; format: ADME
Sequence of Cytochrome P450 2C9 (P11712 whole entry): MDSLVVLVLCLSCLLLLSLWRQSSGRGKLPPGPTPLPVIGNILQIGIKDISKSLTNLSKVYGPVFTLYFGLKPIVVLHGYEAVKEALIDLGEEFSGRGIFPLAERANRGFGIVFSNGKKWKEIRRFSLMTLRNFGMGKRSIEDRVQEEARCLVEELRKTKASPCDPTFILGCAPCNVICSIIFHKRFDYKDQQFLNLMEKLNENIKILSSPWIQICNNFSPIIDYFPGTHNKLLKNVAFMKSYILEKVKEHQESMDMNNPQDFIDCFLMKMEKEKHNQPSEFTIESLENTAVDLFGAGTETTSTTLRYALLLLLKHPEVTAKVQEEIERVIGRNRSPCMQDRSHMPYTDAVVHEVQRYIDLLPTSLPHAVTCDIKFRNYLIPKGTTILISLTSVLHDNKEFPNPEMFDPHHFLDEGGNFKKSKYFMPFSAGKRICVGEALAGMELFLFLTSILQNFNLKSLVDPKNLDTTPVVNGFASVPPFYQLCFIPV

Mus musculus [12] = experiment: Inhibition of LPS-induced iNOS activation in BALB/c mouse assessed as plasma nitrate levels at 30 mg/kg administered via oral gavage before LPS challenge measured after 6 to 8 hrs using 2,3-diaminonaphthalene by fluorescence assay relative to control; format: functional
Method in brief: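 Male BALB/c mice dosed by oral gavage (90% PEG/5% Tween 80/5% PVP + 0.5% w/v CMC) immediately before LPS (10 mg/kg ip in 0.9% NaCl). Mice killed at 6 h. EDTA plasma analysed for nitrate and drug levels; nitrite measured by DAN fluorescence.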

Cytochrome P450 3A4 [13] = target: T2, Cytochrome P450 3A4; experiment: Inhibition of human CYP3A4 at >60 uM; format: ADME
Cytochrome P450 2C19 [14] = target: T1, Cytochrome P450 2C19; experiment: Inhibition of human CYP2C19 at >60 uM; format: ADME
[15] = Cmax in mouse 10 mg/kg, po; format: ADME, organism-based; set-up: dose 10 mg/kg, route oral; details: in vivo

T2 sequence (P08684 whole entry): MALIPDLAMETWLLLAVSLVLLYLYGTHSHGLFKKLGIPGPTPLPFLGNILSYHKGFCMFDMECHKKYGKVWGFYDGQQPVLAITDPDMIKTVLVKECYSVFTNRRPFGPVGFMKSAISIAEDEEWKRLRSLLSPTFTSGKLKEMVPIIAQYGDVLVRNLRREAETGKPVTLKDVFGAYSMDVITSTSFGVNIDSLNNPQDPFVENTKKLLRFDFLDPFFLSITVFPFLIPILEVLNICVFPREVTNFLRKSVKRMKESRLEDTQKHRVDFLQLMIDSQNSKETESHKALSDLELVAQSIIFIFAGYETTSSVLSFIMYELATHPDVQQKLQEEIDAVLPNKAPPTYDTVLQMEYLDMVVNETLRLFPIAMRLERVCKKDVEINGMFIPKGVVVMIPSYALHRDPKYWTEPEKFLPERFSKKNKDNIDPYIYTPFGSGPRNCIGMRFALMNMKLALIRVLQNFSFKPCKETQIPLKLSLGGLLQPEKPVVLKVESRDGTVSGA
T1 sequence (P33261 whole entry): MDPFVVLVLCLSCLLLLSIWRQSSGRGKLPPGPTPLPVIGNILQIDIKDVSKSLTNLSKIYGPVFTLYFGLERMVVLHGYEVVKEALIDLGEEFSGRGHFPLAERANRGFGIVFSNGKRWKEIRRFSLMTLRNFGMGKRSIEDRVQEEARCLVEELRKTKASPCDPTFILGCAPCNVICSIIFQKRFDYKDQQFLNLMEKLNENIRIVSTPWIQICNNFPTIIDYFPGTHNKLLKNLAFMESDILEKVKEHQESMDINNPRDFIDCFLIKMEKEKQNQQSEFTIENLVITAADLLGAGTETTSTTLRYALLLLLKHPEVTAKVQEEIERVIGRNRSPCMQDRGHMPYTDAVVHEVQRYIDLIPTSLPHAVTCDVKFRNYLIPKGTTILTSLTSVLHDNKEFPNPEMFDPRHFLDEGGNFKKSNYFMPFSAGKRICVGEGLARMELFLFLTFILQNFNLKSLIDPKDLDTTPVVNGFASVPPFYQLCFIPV

SMILES	pEC50 (Cytochrome P450 2C19 [1])	pEC50 (Cytochrome P450 3A4 [2])	pEC50 [3]	bioavailability [4] [%]	half-life [5] [h]	half-life [6] [h]	AUC [7] [ng·h/mL]	Drug uptake (Brain) [%]	inhibition (INH) (Cytochrome P450 3A4 [11]) [%]	inhibition (INH) (Cytochrome P450 2C9) [%]	inhibition (INH) (Cytochrome P450 3A4 [13]) [%]	inhibition (INH) (Cytochrome P450 2C19 [14]) [%]	Cmax [15] [ng/mL]	ED50 (Mus musculus [8]) [mg/kg]	inhibition (INH) [9] [%]	pEC50 [10]	inhibition in vivo at 30 mg/kg (Mus musculus [12]) [%]
O=c1cc(Cn2c(C3CCC3)nc3nccnc32)c2ccc(F)c(F)c2[nH]1	< 4.42	< 4.00	6.37	62	2.3	2.1		2	< 50	< 50				13	< 50	< 4.52	
CC(C)Cc1nc2ccccc2n1Cc1cc(=O)[nH]c2c(F)c(F)ccc12			5.51	81	5.2	1.7	13300										85
CC(C)Cc1nc2nccnc2n1Cc1cc(=O)[nH]c2c(F)c(F)ccc12	< 4.22	< 4.22	6.36	39	1.8	6	11000				< 50	< 50	3700		< 50	< 4.52	

Further lines, with some results ahead:

pEC50 (Cytochrome P450 2C19 [1])	pEC50 (Cytochrome P450 3A4 [2])	pEC50 [3]	bioavailability [4] [%]	half-life [5] [h]	half-life [6] [h]	AUC [7] [ng·h/mL]	Drug uptake (Brain) [%]	inhibition (INH) (Cytochrome P450 3A4 [11]) [%]	inhibition (INH) (Cytochrome P450 2C9) [%]	inhibition (INH) (Cytochrome P450 3A4 [13]) [%]	inhibition (INH) (Cytochrome P450 2C19 [14]) [%]	Cmax [15] [ng/mL]	SMILES	ED50 (Mus musculus [8]) [mg/kg]	inhibition (INH) [9] [%]	pEC50 [10]	inhibition in vivo at 30 mg/kg (Mus musculus [12]) [%]
4.57	4.64	5.48	55	2.3	4	15000							O=c1cc(Cn2c(C3CC(F)(F)C3)nc3nccnc32)c2cccc(F)c2[nH]1				
< 4.22	< 4.22	5.89	91	3.1	1.3	25000			< 50	< 50	< 50	15000	O=c1cc(Cn2c(C3CCC3)nc3nccnc32)c2cccc(F)c2[nH]1				

Reference: ChEMBL document CHEMBL1800057, “Discovery of dual inducible/neuronal nitric oxide synthase (iNOS/nNOS) inhibitor development candidate 4-((2-cyclobutyl-1H-imidazo[4,5-b]pyrazin-1-yl)methyl)-7,8-difluoroquinolin-2(1H)-one (KD7332) part 2: identification of a novel, potent, and selective series of benzimidazole-quinolinone …” (J Med Chem, 2010)
